The list is not random: actives were taken first. Their share in the collection is about 1.8%.
proCasp3 act – activators of human procaspase-3 D3A mutant, primary screen, biochemical, absorbance, PC-3 D3A mutant, single concentration. Caspase-3 (Homo sapiens), P42574. recombinant procaspase-3 D3A, Ac-DEVD-pNA absorbance 405 nm. activation, % at 8.5 µM. actives 0.11% (n = 330,000);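 active = activation above the mean of all tested compounds plus 3 SD, cut at about 21% in these data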
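assay system = Procaspase-3 D3A mutant | signal = absorbance at 405 nm, 0 and 120 min | times = 1 h preincubation plus 2 h reaction at 25 °C | repeats = single replicate | read-out = % activation between DMSO and enzyme-spiked controls | medium = Zinc-free HEPES saline buffer with Triton X-100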
ZTA DNA inh – ZTA (EBV) inhibition in EBNA-1 counter-screen; P03206; ZTA-DNA binding, fluorescence polarization; inhibition, % at 11 µM; actives 0.15% (n = 320,000); AID 2234; in the data active = inhibition above about 33%
Apaf1 inhib – inhibitors of human Apaf-1 apoptosome, primary screen, biochemical, DEVD-Rh110 fluorescence, uHTS; inhibition, % at 20 µM; reconstituted apoptosome caspase-3 activity; actives 0.71% (n = 330,000); active = inhibition of at least 40% at 20 µM
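detection = Rh110 fluorescence intensity | test system = biochemical Apaf-1 apoptosome reconstitution | also added = cytochrome c and DEVD-Rh110 substrate | schedule = 30 min plus 50 min, RT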
GSTO1 inh – inhibitors of recombinant GSTO1, primary screen, counter-screen for RBBP9 inhibitor project, biochemical, fluorescence polarization; Glutathione S-transferase omega-1 (Homo sapiens), P78417; activity-based probe fluorescence polarization; inhibition, % at 5.96 µM; actives 1.1% (n = 300,000);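 active = inhibition above the campaign mean inhibition plus 3 SD, cut at about 35% in these data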
Target sequence (P78417 whole entry, looked up): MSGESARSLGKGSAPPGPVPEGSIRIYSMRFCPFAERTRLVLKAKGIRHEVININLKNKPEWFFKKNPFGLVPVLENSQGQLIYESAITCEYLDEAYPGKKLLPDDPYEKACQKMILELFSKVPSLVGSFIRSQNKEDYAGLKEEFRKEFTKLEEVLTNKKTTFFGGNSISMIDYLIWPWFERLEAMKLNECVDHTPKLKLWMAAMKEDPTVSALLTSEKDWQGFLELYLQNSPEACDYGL
EBNA-1 inh – EBNA-1 DNA-binding inhibitors, primary screen, biochemical, fluorescence polarization; inhibition, % at 14.8 µM; actives 0.34% (n = 300,000); AID 1950, 2009; in the data active = inhibition above about 28%
proCasp7 act – procaspase-7 activators, primary screen, counter-screen for procaspase-3 activator project, biochemical, absorbance, HTS, human. Caspase-7 (Homo sapiens), P55210. recombinant procaspase-7, Ac-DEVD-pNA absorbance 405 nm; D23A/D198A/D206A triple mutant, cannot self-cleave; scale: DMSO 0, 5 µM enzyme 100. activation, % at 8.5 µM. actives 0.093% (n = 330,000);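 active = percent activation above the screen-wide mean plus 3 SD, cut at about 25% in these data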
Target sequence (P55210 whole entry D23A/D198A/D206A): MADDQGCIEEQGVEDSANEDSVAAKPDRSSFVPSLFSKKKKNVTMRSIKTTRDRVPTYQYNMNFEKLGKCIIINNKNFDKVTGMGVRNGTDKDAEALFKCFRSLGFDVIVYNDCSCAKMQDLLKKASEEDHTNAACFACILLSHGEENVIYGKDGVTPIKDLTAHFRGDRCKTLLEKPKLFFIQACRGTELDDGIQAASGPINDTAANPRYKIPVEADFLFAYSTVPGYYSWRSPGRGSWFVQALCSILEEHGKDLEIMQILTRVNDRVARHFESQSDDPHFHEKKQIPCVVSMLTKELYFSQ
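Assay system – Uncleavable procaspase-7 mutant enzyme · Quantity – 2 µM procaspase-7 mutant as dispensed · Times – 1 h preincubation, 2 h reaction · Dosing – single nominal 8.5 µM compound dose, 0.8% DMSO final · Buffer or medium – Zinc-free 50 mM HEPES buffer, pH 7.4, with NaCl and Triton X-100 · Detection – Epi-absorbance of released pNA at 405 nm, two timepoints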
GSTO1 inh conf – GSTO1 inhibitor hit confirmation, counter-screen for RBBP9 inhibitor project, biochemical, fluorescence polarization, triplicate; shares compounds with GSTO1 inh; recombinant GSTO1, probe fluorescence polarization; inhibition, % at 5.96 µM; actives 54% (n = 2,400);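 active = inhibition above the primary screen's cutoff, its mean inhibition plus 3 SD, cut at about 35% in these data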;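 also: loss of polarization as inhibitors block binding of rhodamine sulfonate ester activity probe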
GSTO1 recomb ABPP – inhibitors of purified human GSTO1, late-stage follow-up, biochemical, gel ABPP, SE-Rh probe, percent inhibition; actives 30% (n = 130); inhibition, % at 1 µM; AID 463110, 2010; recombinant GSTO1, gel ABPP SE-Rh probe fluorescence; shares compounds with GSTO1 inh;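 active = inhibition of the enzyme GSTO1 above about 75%, limit read from the data; inactive = inhibition below that limit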
Each line names hits and unclear results; the compound was inactive in the other large screens (follow-up assays come after a bar, where shown).

Oc1cc(Nc2cccnc2)cc2cccnc12	none (no result: ZTA DNA inh, GSTO1 inh, EBNA-1 inh)
CCOC(=O)c1cccc(C(=O)Nc2nc3ccc(OC)cc3s2)n1	GSTO1 inh 53.4 | GSTO1 inh conf inactive
CCCC(=O)Nc1ccc(C(=O)NNC(=S)NC(=O)c2ccc(Br)o2)cc1	GSTO1 inh 43.7 | GSTO1 inh conf inactive
O=C(O)C1Nc2ccc(Br)cc2C2C=CCC12 (configuration not stated)	GSTO1 inh 50.9 | GSTO1 inh conf 48.7
CN1c2ccccc2C(C)(C)C12C=Nc1c(ccc3ccccc13)O2 (configuration not stated)	GSTO1 inh 90.3 | GSTO1 inh conf inactive
COc1ccc(NC(=S)NC(=O)c2ccc(Br)o2)cc1	GSTO1 inh 45.3 | GSTO1 inh conf inactive
CCC(=O)Nc1nnc(SCC(=O)N2c3ccccc3CC2C)s1 (configuration not stated)	none
COc1ccc(S(=O)(=O)N2CCN(c3ccccc3OC)CC2)cc1	none
Cc1ccc(NS(=O)(=O)c2ccc3c(c2)oc(=O)n3C)cc1	none (no result: proCasp3 act, ZTA DNA inh, GSTO1 inh, EBNA-1 inh, proCasp7 act)
C#CCOCCOCCOCCNc1nc(N2CCN(C(=O)Cn3cc(CCCN=C(N)N)nn3)CC2)nc(N2CCN(C(=O)[C@H](CCCCN)n3cc(CCCC)nn3)CC2)n1	none
COc1cccc(NC(=O)CSc2nnc(-c3ccco3)c(-c3ccco3)n2)c1	GSTO1 inh 50.2 | GSTO1 inh conf inactive
Cc1ccc(NS(=O)(=O)c2ccc3c(c2)oc(=O)n3C)cc1F	none
COc1ccc(CCNC(=O)C(C)n2nc(C)c3c(C)n(-c4ccc(C)cc4)nc3c2=O)c(OC)c1 (configuration not stated)	none
Cc1ccc(S(=O)(=O)O/N=C2\CCCc3ccccc32)cc1	none
CSCCC(NC(=O)COc1ccccc1)C(=O)N1CCCCC1 (configuration not stated)	none
NC(=O)c1ccc(N=C2C(=O)Nc3ccc([N+](=O)[O-])cc32)cc1	Apaf1 inhib 56, GSTO1 inh 71 | GSTO1 inh conf inactive
Cc1cc(-c2ccc(S(=O)(=O)N3CCN(c4ccccc4F)CC3)s2)on1	none
CCOC(=O)[C@@H]1[C@H]2COc3ccccc3[C@H]2N2C(=O)N(c3cccc(Cl)c3)C(=O)[C@]12C	none (no result: ZTA DNA inh, GSTO1 inh, EBNA-1 inh)
CSCCC(NS(=O)(=O)c1ccccc1)C(=O)OC(C)C(=O)Nc1ccc(Cl)cn1 (configuration not stated)	none (no result: GSTO1 inh, EBNA-1 inh)
O=C(N/N=C/c1cc(Cl)ccc1O)c1ccc(Br)cc1	none (no result: Apaf1 inhib)
Cc1noc(NS(=O)(=O)c2ccc(NC(=O)CSc3ncccn3)cc2)c1C	GSTO1 inh 55.0 | GSTO1 inh conf inactive
O=C1CC(c2ccc(O)c(O)c2)Oc2cc(O)cc(O)c21 (configuration not stated)	GSTO1 inh 43.3 | GSTO1 inh conf inactive
CC(=O)Oc1ccc2occ(/C=N/c3cc(=O)[nH]c(=S)[nH]3)c(=O)c2c1	GSTO1 inh 73.4 | GSTO1 inh conf inactive
CCN1CCN(S(=O)(=O)c2ccc(Cl)c(C(=O)N(C)Cc3ccco3)c2)CC1	none (no result: proCasp3 act, ZTA DNA inh, GSTO1 inh, EBNA-1 inh, proCasp7 act)
CCCCN1/C(=C/c2ccc3ccccc3[n+]2CC)Sc2ccccc21	none (no result: proCasp3 act, ZTA DNA inh, GSTO1 inh, EBNA-1 inh, proCasp7 act)
CCN(CC)C(=O)[C@H]1C[C@H](CC(=O)NC/C=C(\C)CCC=C(C)C)C(=O)N2CCc3c([nH]c4ccc(Cl)cc34)[C@]12C	none (no result: ZTA DNA inh, GSTO1 inh, EBNA-1 inh)
COc1ccc(N(CC(=O)N/N=C/c2cc3ccc(OC)cc3nc2Cl)S(=O)(=O)c2ccccc2)cc1	none
COc1ccccc1N(CC1CO1)S(=O)(=O)c1ccc(C)cc1 (configuration not stated)	GSTO1 inh 75 | GSTO1 inh conf 83 | GSTO1 recomb ABPP inactive
CCOc1ccc(NC(=S)Nc2ccccc2C2CC2)cc1	none
Cn1c(=O)c(NCCO)c2c3c(cccc31)C(=O)c1ccccc1-2	GSTO1 inh 82 | GSTO1 inh conf 76
CCOc1ncccc1C(=O)OCC(=O)NC1CCCCCC1	none (no result: proCasp3 act, ZTA DNA inh, GSTO1 inh, EBNA-1 inh, proCasp7 act)
Cc1ccc(NC(=O)CC(N)=S)cc1	GSTO1 inh 56.1 | GSTO1 inh conf inactive
COc1cc(/C=C2\CC/C(=C\c3cc(OC)c(OC)c(OC)c3)C2=O)cc(OC)c1OC	none
O=C(C[C@H]1C[C@H](C(=O)N2CCOCC2)[C@@]2(CCC3CCCC3)c3[nH]c4cc(-c5ccco5)ccc4c3CCN2C1=O)NCCN1CCOCC1	none (no result: ZTA DNA inh, GSTO1 inh, EBNA-1 inh)
CCC(C)[C@H](NS(=O)(=O)c1ccc(C)cc1)C(=O)N1CCC(C(=O)N2CCC(C(=O)OC)CC2)CC1 (some centres not stated)	none
Cc1cc(=O)n(-c2ccc(C(=O)O)cc2)[nH]1	GSTO1 inh 63 | GSTO1 inh conf inactive
CCOc1cc2c(C#N)c(N3CCCC3)nc(N)c2c(N)n1	none
COC(=O)C(N)Cc1ccc(O)c(O)c1 (configuration not stated)	GSTO1 inh 90 | GSTO1 inh conf inactive
O=C(CCCn1c(SCC(=O)c2ccc(O)c(O)c2)nc2ccccc2c1=O)NCC1CCCO1 (configuration not stated)	GSTO1 inh 44 | GSTO1 inh conf inactive
O=C(CNC(=O)c1ccc(Cl)cc1)OCN1C(=O)c2ccccc2C1=O	none (no result: ZTA DNA inh, GSTO1 inh, EBNA-1 inh)
NC(=O)CCn1c(C(=O)c2ccc(Cl)cc2)c2ccccc2[n+]1[O-]	GSTO1 inh 50.4 | GSTO1 inh conf inactive
O=c1[nH]c(CN2CCN(c3ccccc3)CC2)nc2scc(-c3ccccc3)c12	none
Nc1ccc(N(c2ccccc2)c2ccc(N)cc2)cc1	GSTO1 inh 43 | GSTO1 inh conf inactive
O=C(CSc1nnc(-c2ccco2)c(-c2ccco2)n1)Nc1ccccc1	GSTO1 inh 42.0 | GSTO1 inh conf inactive
Cc1cnc(=O)[nH]c1SCc1ccccc1F	none
Cc1ccc(S(=O)(=O)c2nc(S(C)(=O)=O)sc2N2CCC3(CC2)OCCO3)cc1	GSTO1 inh 63.1 | GSTO1 inh conf inactive
Cc1ccccc1NC(=O)CSc1nnc(-c2ccco2)c(-c2ccco2)n1	GSTO1 inh 54.5 | GSTO1 inh conf inactive

Screening data from PubChem.
